FLuc inhib CS = inhibits firefly luciferase, flagging false hits in luciferase inhibition screens | P08659 | ATPLite firefly luciferase biochemical luminescence, 10 min | inhibition, % at 10 µM | 1.5% of 200,000 active | AID 1006;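 active = inhibition above about 50% when tested at 10 µM, limit read from the data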
Target sequence (P08659 whole entry, looked up): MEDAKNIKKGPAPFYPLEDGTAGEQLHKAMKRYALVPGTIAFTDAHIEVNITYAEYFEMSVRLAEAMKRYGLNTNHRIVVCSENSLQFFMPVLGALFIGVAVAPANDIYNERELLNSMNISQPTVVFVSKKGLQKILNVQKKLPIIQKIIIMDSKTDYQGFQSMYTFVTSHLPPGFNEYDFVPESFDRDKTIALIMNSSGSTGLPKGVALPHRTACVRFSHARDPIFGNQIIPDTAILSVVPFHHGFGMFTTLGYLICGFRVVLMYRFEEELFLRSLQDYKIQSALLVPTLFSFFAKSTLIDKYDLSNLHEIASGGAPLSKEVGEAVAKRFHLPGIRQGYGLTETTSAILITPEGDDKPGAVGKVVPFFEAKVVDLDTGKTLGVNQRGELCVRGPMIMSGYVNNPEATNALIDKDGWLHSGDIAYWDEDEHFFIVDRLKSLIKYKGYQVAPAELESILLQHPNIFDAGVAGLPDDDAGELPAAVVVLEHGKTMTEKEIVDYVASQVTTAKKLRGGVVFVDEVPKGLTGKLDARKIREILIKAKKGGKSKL
FLuc stim CS = firefly luciferase counter-screen for stimulation assays; 200,000 tested, under 10 active; P08659; activation factor at 10 µM; ATPlite luciferase biochemical, luminescence, 10 min; 0 = ATP-free wells, 1 = DMSO control;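 active = luciferase activation factor, scaled between plate controls, of at least 2 with compound at 10 µM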
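System: luciferase plus luciferin reagent, cell-free; medium: PBS as buffer for the ATP substrate; dosing: test compounds dosed from 2 mM stocks in 100% DMSO; timing: 10 min post-reagent at room temperature; measured by: luminescence measurement of luciferase light output; evaluation: luciferase activation, seen as luminescence increase over controls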
C8 TRAIL sens = caspase-8 TRAIL sensitization. inhibition (viability loss, TRAIL sensitization), % at 10 µM. NB7+C8 cells + TRAIL, ATPlite viability luminescence. 1% of 360,000 active;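 active = compounds causing at least 50% loss of cell viability in the single-dose screen, relative to plate controls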
PPC-1+TRAIL kill = compounds killing PPC-1 cancer cells with TRAIL present (potentiator screen, no TRAIL-free arm) | PPC-1 cells + TRAIL, ATPLite viability luminescence | AID 1443 | 0.41% of 220,000 active | cell killing (% activity), % at 4 µM or 5 µM;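 active = cell killing above 50% in the first pass at 4 µM, then a duplicate retest at 5 µM averaging 50% or more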
Wee1 stabilizer = blocks degradation of human Wee1 kinase; HeLa Luc-Wee1K328M stability, luciferase luminescence; 100% = proteasome inhibitor MG132 effect; reporter increase, % at 5 µM; 1.2% of 220,000 active; AID 1321;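 active = activation above the mean of all tested compounds plus 3 SD, set per screening run, cut at about 8.8% in these data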;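 also: cells exposed to compound for 20 h before luminescence read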
PKD1 kinase inh = inhibitors of human PKD1 kinase. 0.056% of 200,000 active. inhibition, % (no concentration beside the values). PKD1 kinase fluorescence polarization assay; in the data active = inhibition above about 50%
Hits are given with their value; . = inactive; / = no result shown. Only some compounds are listed: those with a hit (about 2.2% of all), similar ones and a draw of the others.

SMILES	FLuc inhib CS	FLuc stim CS	C8 TRAIL sens	PPC-1+TRAIL kill	Wee1 stabilizer	PKD1 kinase inh
COc1ccc(S(=O)(=O)N(C)C[C@@H]2Oc3c(NS(=O)(=O)c4cn(C)cn4)cccc3C(=O)N([C@@H](C)CO)C[C@@H]2C)cc1	/	/	.	/	/	/
COCc1cccc(N2C(=O)CC(C3C=C(C)C4C(=O)N(c5cccc(COC)c5)C(=O)C4C3)C2=O)c1 (configuration not stated)	.	.	.	.	.	.
Cc1ccc(/C=N/NC(=O)c2ccccn2)s1	75	.	.	.	.	.
COc1ccc(CC(=O)Nc2c3c(nn2C(C)(C)C)CS(=O)(=O)C3)cc1OC	/	/	.	/	/	/
COc1ccc(/C=N/NC(=O)Cn2nc(C)c([N+](=O)[O-])c2C)cc1	.	.	.	.	.	.
CCCCC(=O)Nc1ccc2c(c1)nc(CN1CCN(C(=O)OCC)CC1)n2C	/	/	.	/	/	/
C/C(CC(=O)NC(C)(C)C)=N\NC(=O)COc1ccc(C)cc1Br	.	.	.	.	9.5	.
O=c1cc(CN2CCN(S(=O)(=O)c3ccc4ccccc4c3)CC2)nc2sccn12	.	.	.	.	.	.
COc1cc(-c2nnn(CC(=O)N3CCOCC3)n2)cc(OC)c1OC	.	.	.	.	.	.
O=C(Cn1ncc(Cl)c(Cl)c1=O)c1ccc(Cl)cc1	.	.	95.3	.	.	.
CCn1c(SCC(=O)N(C)c2c(N)n(Cc3ccccc3)c(=O)[nH]c2=O)nc2ccccc21	/	/	.	.	.	/
CC(C)(C)c1ccc(C(=O)Nc2ccc(C=C(C#N)C#N)cc2)cc1	.	.	52.9	50.1	.	.
CC(C)(C)OC(=O)C[C@@H]1C/C=C\C[C@H](CC(=O)N(CCO)Cc2ccccc2)C(=O)N[C@H](Cc2ccccc2)COC1=O	/	/	.	/	/	/
CC(=NCc1ccncc1)C1=C(O)c2ccccc2C1=O	.	.	/	50	.	.
CCOC1=C(C#N)CC2(CC1)c1ccccc1-c1ccccc12	/	/	.	/	/	/
Cc1cccc(NS(=O)(=O)c2ccc3[nH]c(=O)[nH]c3c2)c1C	/	/	.	/	/	/
COc1ccc(S(=O)(=O)N(C)C[C@H]2OCc3cnnn3CCCC(=O)N([C@H](C)CO)C[C@@H]2C)cc1	/	/	.	/	/	/
COc1ccc(CC(=O)NCc2n[nH]c(=S)n2-c2ccccc2OC)cc1	.	.	.	.	.	.
CC(C)(C)c1ccc(C(=O)Nc2cccc(C(=O)N3CCOCC3)c2)cc1	/	/	63.0	/	/	/
O=C(CCNC(=O)c1ccc(Cl)cc1)NCC(c1ccco1)N1CCCCC1 (configuration not stated)	/	/	.	/	/	/
O=C(N/N=C/c1c[nH]c2ccccc12)c1cc(-c2ccc(-c3ccccc3)cc2)n[nH]1	50.1	.	.	.	.	.
COC(=O)c1ccccc1NC(=O)NC1CCCC1	.	.	.	.	9.5	.
CCOC(=O)C1(Cc2ccccc2)CCCN(Cc2ccc(OCC)c(CO)c2)C1 (configuration not stated)	.	.	.	.	.	.
CCOc1cccc(C(=O)Nc2ccc3[nH]ncc3c2)c1	/	/	62	/	/	/
CN(C)CC(O)CN1C(=O)NC(C)(C)C1=O (configuration not stated)	.	.	.	/	.	.
SMILES	FLuc inhib CS	FLuc stim CS	C8 TRAIL sens	PPC-1+TRAIL kill	Wee1 stabilizer	PKD1 kinase inh
COC(=O)Cc1ccc(NC(=S)N2CCN(c3ccc(OC)cc3)CC2)cc1	.	.	.	.	.	.
O=C(Nc1cccc(-c2ccc(N3CCCCC3)nn2)c1)C(F)(F)F	/	/	89	/	/	/
C=CCn1c(SCC(=O)Nc2ccc(Br)cc2)nc(O)c(CC)c1=O	/	/	.	/	/	/
CC(C)(CNC(=O)C1CCN(S(=O)(=O)c2cc([N+](=O)[O-])ccc2Cl)CC1)N1CCOCC1	/	/	.	/	/	/
O=C(NCC1CCN(c2ccc(S(=O)(=O)N3CCOCC3)cc2)CC1)Nc1ccccc1F	/	/	.	/	/	/
CCCc1ccc(-c2cc(C(=O)NC3=NCCS3)c3ccccc3n2)cc1	85	.	72	54	.	.
CCCCC(=O)Nc1ccc(C2C(=O)c3ccccc3C2=O)cc1	/	/	48	/	/	/
CC(CC(=O)N(C)CC(=O)Nc1ccc(N2CCOCC2)cc1)c1ccccc1 (configuration not stated)	/	/	.	/	/	/
COC(=O)c1ccc2c(c1)C(C)(C)C(/C=C/c1ccc(OC)c(OC)c1OC)=[N+]2C	.	.	67.5	.	.	.
Cc1ccc(S(=O)(=O)N2CCCC2)s1	/	/	.	/	/	/
CCOC(=O)c1c(N)sc(C(=O)Nc2ccccc2F)c1C	75	.	.	.	.	.

High-throughput results from PubChem BioAssay.
